Measured values of several laboratories.
Protocols differ between the studies behind these lines.
Target: Mitogen-activated protein kinase kinase kinase kinase 2 (MAP4K2, Homo sapiens, UniProt Q12851)
One construct used (Q12851 1-820): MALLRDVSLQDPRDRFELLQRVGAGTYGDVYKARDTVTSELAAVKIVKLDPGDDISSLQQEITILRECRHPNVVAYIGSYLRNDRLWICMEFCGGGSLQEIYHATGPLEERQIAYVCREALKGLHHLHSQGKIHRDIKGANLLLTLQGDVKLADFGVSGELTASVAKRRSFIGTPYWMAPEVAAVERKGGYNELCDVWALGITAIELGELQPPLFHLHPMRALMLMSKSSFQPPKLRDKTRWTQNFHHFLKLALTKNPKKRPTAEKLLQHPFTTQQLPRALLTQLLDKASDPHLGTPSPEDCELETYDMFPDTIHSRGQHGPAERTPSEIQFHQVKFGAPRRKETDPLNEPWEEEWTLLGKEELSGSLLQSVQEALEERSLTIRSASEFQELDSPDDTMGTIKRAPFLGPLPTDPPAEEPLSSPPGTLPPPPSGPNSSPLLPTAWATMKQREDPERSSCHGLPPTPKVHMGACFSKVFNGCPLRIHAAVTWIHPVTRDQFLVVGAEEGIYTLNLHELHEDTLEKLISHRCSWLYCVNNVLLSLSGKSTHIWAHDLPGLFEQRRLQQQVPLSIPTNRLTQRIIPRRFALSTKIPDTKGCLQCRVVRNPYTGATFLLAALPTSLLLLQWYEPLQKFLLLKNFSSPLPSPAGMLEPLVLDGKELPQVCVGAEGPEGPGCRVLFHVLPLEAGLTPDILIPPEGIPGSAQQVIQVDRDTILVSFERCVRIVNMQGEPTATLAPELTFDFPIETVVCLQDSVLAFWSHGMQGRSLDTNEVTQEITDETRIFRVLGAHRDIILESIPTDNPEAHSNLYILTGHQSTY

| Structure (SMILES) | test | setting | remaining binding [%] |
| --- | --- | --- | --- |
| C[C@@H](c1ccc(-n2cnc3c(N)ncnc32)cc1)N1CCc2nn(C)c(Cc3ccccc3)c2C1=O | binding, competition with immobilised ligand | 0.1 µM | 100 |
| COc1cnc(Nc2cccc(S(N)(=O)=O)c2)nc1N1CCN(c2ccccc2)C(=O)C1 | binding, competition with immobilised ligand | 1 µM | 95 |
| CN(C(=O)c1ccccc1)c1cc(N(C)c2ccc3c(c2)CCc2ccc(C(=O)NCCN4CCOCC4)cc2C3=O)ccc1F | cell-free assay, competition with immobilised ligand | 1 µM | 97 |
| Nc1ncc2c(n1)-c1c([nH]c3ccc(C#CC4CC4)cc13)CCCC2 | binding, competition with immobilised ligand | 1 µM | 84 |
| C[C@H](c1cccc(C#N)c1)n1cc(Cl)cc(C(N)=O)c1=N | cell-free assay, competition with immobilised ligand | 1 µM | 99 |
| O=C(c1ccc(Nc2ncc(Cl)c(-c3ccc(Cl)s3)n2)cc1)N1CCC(N2CCCC2)CC1 | binding, competition with immobilised ligand | 1 µM | 15 |
| O=C(Nc1cnc(Oc2ccc(F)cc2)nc1)N1CCc2ncccc2[C@@H]1c1ccc(F)cc1 | cell-free assay, competition with immobilised ligand | 1 µM | 100 |
| COc1ccnn2ncc(-c3ccnc(N(C)C)n3)c12 | binding | 1 µM | 73 |
| O=C(NCc1ncc(C(F)(F)F)cc1Cl)c1ccc2c(c1)C1(CCS(=O)(=O)CC1)[C@@H](C1CC1)N2S(=O)(=O)c1ccc(F)cc1 | cell-free assay, competition with immobilised ligand | 1 µM | 91 |
| O=C(c1ccc(Nc2ncc(Cl)c(-c3cc4ccccc4s3)n2)cc1)N1CCC(N2CCCC2)CC1 | binding, competition with immobilised ligand | 1 µM | 36 |
| Cc1cnn2ncc(-c3ccnc(N(C)C)n3)c2c1 | binding | 1 µM | 99 |
| O=C(Nc1c[nH]nc1C(=O)NC1CCNCC1)c1cc(F)cc(F)c1 | binding, competition with immobilised ligand | 1 µM | 69 |
| CN(c1nccc(-c2cnn3ncccc23)n1)C1CC1 | binding | 1 µM | 100 |
| CC(=O)C1=C(C)N(c2cccc(C(F)(F)F)c2)C(=O)N[C@@H]1c1ccc(C#N)nc1 | cell-free assay, competition with immobilised ligand | 1 µM | 100 |
| CN(CCCC(F)(F)F)c1nccc(-c2cnn3ncccc23)n1 | binding | 1 µM | 100 |
| C=CC(=O)N1CCC(C(=O)NCC(=O)N2CCN(c3nc(-c4cnc(N)nc4C(F)F)nc(N4CCOCC4)n3)CC2)CC1 | binding, competition with immobilised ligand | 1 µM | 100 |
| CN(C)c1ncc(F)c(-c2cnn3ncccc23)n1 | binding | 1 µM | 82 |
| Cc1c[nH]c2nccc(Oc3c(F)cc(Nc4cc(Cl)nc(N)n4)cc3F)c12 | cell-free assay, competition with immobilised ligand | 0.1 µM | 69 |
| CC1CCCN1c1nccc(-c2cnn3ncccc23)n1 (stereo not shown) | binding | 1 µM | 100 |
| CNCc1ccccc1-c1csc([C@H](C)Nc2nc(C)nc3cc(OC)c(OC)cc23)c1 | cell-free assay, competition with immobilised ligand | 1 µM | 97 |
| C[C@@H]1CCN(c2nccc(-c3cnn4ncccc34)n2)C1 | binding | 1 µM | 70 |
| O=C(NCCCN1CCOCC1)c1ccc(Nc2ncc(Cl)c(-c3ccc(Cl)s3)n2)cc1 | binding, competition with immobilised ligand | 1 µM | 31 |
